{"data": "Measurements gathered from unrelated publications", "note": "Compare with care: the assays were run in different laboratories."}
{"SMILES": "Cc1cc(S(=O)(=O)N[C@H]2CC[C@H](N3CCN(CC4CCN(c5cccc6c5n(C)c(=O)n6C5CCC(=O)NC5=O)CC4)CC3)CC2)ccc1Nc1ncc(C(F)(F)F)c(N2CCC[C@](C)(O)C2)n1 (some centres unmarked)", "assay": "metabolic stability", "test system": "human, liver microsomes", "setting": "1 µM", "measurement": "scaled CLint", "result": "33 mL/min/kg"}
{"SMILES": "CCOCC(=O)N1CC[C@@H](C)[C@H](C(=O)NCc2nc(-c3ccc(C)nc3)cs2)C1 (racemic)", "assay": "metabolic stability", "test system": "human, liver microsomes", "setting": "0.5 µM", "measurement": "microsomal CLint", "result": "6.9 µL/min/mg"}
{"SMILES": "COc1ccc2c(c1)CN(C(=O)CCN1CCC(Cc3ccccc3)CC1)CC[S@@+]2[O-]", "test system": "male human, plasma", "setting": "intravenous, 0.6 mg/kg, healthy volunteers", "measurement": "clearance", "result": "175 mL/min"}
{"SMILES": "C[C@H]1CN(c2ccc(C3CCC(=O)NC3=O)cc2F)CCN1CC12CCC(NS(=O)(=O)c3ccc(Nc4ncc(C(F)(F)F)c(N5CCC[C@](C)(O)C5)n4)c(F)c3)(CC1)CO2 (some centres unmarked)", "assay": "metabolic stability", "test system": "human, liver microsomes", "setting": "1 µM", "measurement": "scaled CLint", "result": "22 mL/min/kg"}
{"SMILES": "CCS(=O)(=O)N1CCC2(CC1)NC(=O)N(c1ccc(F)c(C(F)(F)F)c1)C2=O", "assay": "HPLC", "setting": "pH 7.4", "measurement": "chromatographic logD", "result": 3.1}
{"SMILES": "c1cc(-c2ccc3ncnc(Nc4ncco4)c3c2)cc(N2CC3CCC(C2)O3)c1", "assay": "shake flask", "test system": "aqueous buffer", "setting": "pH 7.4", "measurement": "logD", "result": "> 3.6"}
{"SMILES": "Cc1cc(S(=O)(=O)NC2CC(N3CC[C@@H](OC4CN(c5cccc6c5n(C)c(=O)n6C5CCC(=O)NC5=O)C4)[C@H](F)C3)C2)ccc1Nc1ncc(C(F)(F)F)c(N2CCC[C@](C)(O)C2)n1 (some centres unmarked)", "assay": "metabolic stability", "test system": "human, liver microsomes", "setting": "1 µM", "measurement": "scaled CLint", "result": "28 mL/min/kg"}
{"SMILES": "O=c1c2c([nH]c3cc(OC(F)(F)F)ccc13)CCCC2", "assay": "metabolic stability", "test system": "human, liver microsomes", "setting": "1 µM, pH 7.4", "measurement": "microsomal CLint", "result": "173 µL/min/mg"}
{"SMILES": "CC1(C)NC(=O)N(c2ccc(F)c(Br)c2)C1=O", "assay": "HPLC", "setting": "pH 7.4", "measurement": "chromatographic logD", "result": 2.4}
{"SMILES": "c1ccc(Oc2ccc(Nc3c4c(nc5ccccc35)CCC4)cc2)cc1", "assay": "HPLC", "setting": "pH 7.4", "measurement": "chromatographic logD", "result": "> 5.3"}
{"SMILES": "CCN(CC)CCCOc1ccc2c(=O)c3c([nH]c2c1)CCCC3", "assay": "metabolic stability", "test system": "human, liver microsomes", "setting": "1 µM, pH 7.4", "measurement": "microsomal CLint", "result": "5.53 µL/min/mg"}
{"SMILES": "CC1(C)NC(=O)N(c2ccc3c(c2)OC(F)(F)O3)C1=O", "assay": "HPLC", "setting": "pH 7.4", "measurement": "chromatographic logD", "result": 2.5}
{"SMILES": "CC(C)C[C@H](NC(=O)[C@H](CC(C)C)NC(=O)[C@H](Cc1c[nH]c2ccccc12)NC(=O)[C@H](CCC(=O)O)NC(=O)[C@@H](NC(=O)[C@H](Cc1ccccc1)NC(=O)[C@H](CCC(=O)O)NC(=O)[C@H](CCCCNC(=O)COCCOCCNC(=O)COCCOCCNC(=O)CC[C@H](NC(=O)CCCCCCCCCCCCCCCCCCC(=O)O)C(=O)O)NC(=O)[C@H](C)NC(=O)[C@H](CCCCN)NC(=O)[C@H](CCCCN)NC(=O)[C@H](CCC(=O)O)NC(=O)[C@H](CC(=O)O)NC(=O)[C@H](CC(C)C)NC(=O)[C@H](Cc1ccc(O)cc1)NC(=O)[C@H](CCCCN)NC(=O)[C@H](CO)NC(=O)[C@H](Cc1ccc(O)cc1)NC(=O)[C@H](CC(=O)O)NC(=O)[C@H](CO)NC(=O)[C@@H](NC(=O)[C@H](Cc1ccccc1)NC(=O)[C@@H](NC(=O)CNC(=O)[C@H](CCC(N)=O)NC(=O)C(C)(C)NC(=O)[C@@H](N)Cc1c[nH]cn1)[C@@H](C)O)[C@@H](C)O)C(C)C)C(=O)N[C@@H](CCC(=O)O)C(=O)NCC(=O)NCC(=O)N1CCC[C@H]1C(=O)N[C@@H](CO)C(=O)N[C@@H](CO)C(=O)NCC(N)=O", "test system": "human, plasma", "setting": "subcutaneous, 16 mg, multiple doses, patients", "measurement": "CL/F", "result": "0.5 mL/min"}
{"SMILES": "CC1(C(F)(F)F)NC(=O)N(c2ccc(F)c(C(F)(F)F)c2)C1=O (centres unmarked)", "assay": "HPLC", "setting": "pH 7.4", "measurement": "chromatographic logD", "result": 3.5}
{"SMILES": "O=c1c2c([nH]c3ccc(F)c(Oc4ccc(OC(F)(F)F)cc4)c13)CCCC2", "assay": "metabolic stability", "test system": "human, liver microsomes", "setting": "1 µM, pH 7.4", "measurement": "microsomal CLint", "result": "92.7 µL/min/mg"}
{"SMILES": "CN1CCN(c2cccc(-c3ccc4ncnc(Nc5ncco5)c4c3)c2)CC1", "assay": "shake flask", "test system": "aqueous buffer", "setting": "pH 7.4", "measurement": "logD", "result": 3.3}
{"SMILES": "NCCOCC(=O)N1CCC[C@H](C(=O)NCc2nc(-c3ccc(C(F)(F)F)cc3)cs2)C1", "assay": "metabolic stability", "test system": "male Sprague-Dawley rat, hepatocytes", "setting": "0.5 µM", "measurement": "scaled CLint", "result": "< 4.2 mL/min/kg"}
{"SMILES": "Clc1ccc(Nc2ncnc3ccc(-c4cccc(N5CCOCC5)c4)cc23)cc1Cl", "assay": "shake flask", "test system": "aqueous buffer", "setting": "pH 7.4", "measurement": "logD", "result": "> 4.2"}
{"SMILES": "C[C@]1(O)CCCN(c2nc(Nc3ccc(S(=O)(=O)N[C@@H]4CCN(CC5CCN(c6ccc(C7CCC(=O)NC7=O)cc6F)CC5)C[C@H]4F)cc3F)ncc2C(F)(F)F)C1 (some centres unmarked)", "assay": "metabolic stability", "test system": "human, liver microsomes", "setting": "1 µM", "measurement": "scaled CLint", "result": "22 mL/min/kg"}
{"SMILES": "CN1CCC(Oc2ccc3c(=O)c4c(F)cc(Cl)cc4[nH]c3c2)CC1", "assay": "metabolic stability", "test system": "human, liver microsomes", "setting": "1 µM, pH 7.4", "measurement": "microsomal CLint", "result": "24.9 µL/min/mg"}
{"SMILES": "N[C@@H](COCC(=O)N1CCC[C@H](C(=O)NCc2nc(-c3ccc(C(F)(F)F)cc3)cs2)C1)c1ccccc1", "assay": "metabolic stability", "test system": "human, liver microsomes", "setting": "0.5 µM", "measurement": "microsomal CLint", "result": "65 µL/min/mg"}
{"SMILES": "c1cc(-c2ccc3ncnc(Nc4ncco4)c3c2)nc(N2CCOCC2)c1", "assay": "shake flask", "test system": "aqueous buffer", "setting": "pH 7.4", "measurement": "logD", "result": 3.1}
{"SMILES": "CCONC(=O)N1CCC[C@H](C(=O)N[C@@H](C)c2nc(-c3ccc(C#N)cc3)cs2)C1", "assay": "metabolic stability", "test system": "male Sprague-Dawley rat, liver microsomes", "setting": "0.5 µM", "measurement": "microsomal CLint", "result": "36 µL/min/mg"}
{"SMILES": "Cc1cc(S(=O)(=O)N[C@]2(C)C[C@H](N3CCN(CC4CCN(c5ccc6c(c5F)n(C)c(=O)n6C5CCC(=O)NC5=O)CC4)CC3)C2)ccc1Nc1ncc(C(F)(F)F)c(N2CCC[C@](C)(O)C2)n1 (some centres unmarked)", "assay": "metabolic stability", "test system": "rat, liver microsomes", "setting": "1 µM", "measurement": "scaled CLint", "result": "< 21 mL/min/kg"}
{"SMILES": "CC(C)(N)COCC(=O)N1CCC[C@H](C(=O)NCc2nc(-c3ccc(C(F)(F)F)cc3)cs2)C1", "assay": "metabolic stability", "test system": "male Sprague-Dawley rat, hepatocytes", "setting": "0.5 µM", "measurement": "scaled CLint", "result": "21 mL/min/kg"}
{"SMILES": "CC1(C)NC(=O)N(c2ccc(F)c(S(C)(=O)=O)c2)C1=O", "assay": "HPLC", "setting": "pH 7.4", "measurement": "chromatographic logD", "result": 1.2}
{"SMILES": "C[C@]1(O)CCCN(c2nc(Nc3ccc(S(=O)(=O)N[C@H]4CC[C@H](CN5CCN(c6ccc(C7CCC(=O)NC7=O)c(F)c6)CC5)CC4)cc3F)ncc2C(F)(F)F)C1 (some centres unmarked)", "assay": "metabolic stability", "test system": "rat, liver microsomes", "setting": "1 µM", "measurement": "scaled CLint", "result": "< 21 mL/min/kg"}
{"SMILES": "CC1(C)NC(=O)N(c2cccc(C(F)(F)F)n2)C1=O", "assay": "HPLC", "setting": "pH 7.4", "measurement": "chromatographic logD", "result": 1.6}
{"SMILES": "COCC(=O)N1CCC[C@H](C(=O)NCc2nc(-c3ccccc3)cs2)C1", "assay": "metabolic stability", "test system": "male Sprague-Dawley rat, liver microsomes", "setting": "0.5 µM", "measurement": "microsomal CLint", "result": "19 µL/min/mg"}
{"SMILES": "CC1(C)NC(=O)N(c2cc(C(F)(F)F)c(F)cc2C#N)C1=O", "assay": "HPLC", "setting": "pH 7.4", "measurement": "chromatographic logD", "result": 2.8}
{"SMILES": "Cc1cc(S(=O)(=O)NC2CC(N3CCN(CC4CCN(c5ccc6c(c5F)n(C)c(=O)n6C5CCC(=O)NC5=O)CC4)CC3)C2)ccc1Nc1ncc(C(F)(F)F)c(N2CCCC(C)(O)C2)n1 (centres unmarked)", "assay": "metabolic stability", "test system": "rat, liver microsomes", "setting": "1 µM", "measurement": "scaled CLint", "result": "< 21 mL/min/kg"}
{"SMILES": "COCC(=O)N1CCC[C@H](C(=O)NCc2nc(-c3ccc(C#N)cc3)cs2)C1", "assay": "metabolic stability", "test system": "male Sprague-Dawley rat, liver microsomes", "setting": "0.5 µM", "measurement": "scaled CLint", "result": "30 mL/min/kg"}
